Test [1] can be described thus: Inhibition of HCV NS5b RNA polymerase assessed as [3H]UTP incorporation into RNA. Set-up: species or system Hepacivirus hominis. In outline:
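NS5B570n-BK (200 nM) with poly-A:oligo U₁₆ template:primer (8.4 µg/mL), 2.1 µCi tritiated UTP, 1 µM ATP, CTP, GTP in 40 mM Tris-HCl pH 8.0, NaCl, 4 mM DTT, 4 mM MgCl₂; compound serially diluted in DMSO. 2 h at 30 °C, TCA stop, filtration, scintillation counting. IC50 from duplicate means.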

A short description of test [2]: Binding affinity to HCV NS5b RNA polymerase by SPR assay. Further details: species or system Hepacivirus hominis.
For test [3], the system named is Hepatitis C virus. The experiment in a line: Antiviral activity against Hepatitis C virus by replicon assay. The test is classed as functional, organism-based, Hepacivirus hominis.

Molecules are shown by their SMILES.

As usually defined, the IC50 is the concentration that gives 50% inhibition. As a reminder, the Kd is a measure of binding affinity in units of concentration. Read a high Kd as lower affinity. What is called EC50 is the midpoint of the concentration-response curve.

For the compound `C[C@@H]1C[C@H](C)CN(C(=O)c2cc(Br)ccc2NS(C)(=O)=O)C1`, in test [1], the IC50 was 7.5 µM.
Consider `Nc1ccc(Br)cc1C(=O)N1CCCCC1`, for which, in test [1], the IC50 was more than 500 µM.
For `Nc1ccc(Br)cc1C(=O)N1CCOCC1`, in test [1], the IC50 is more than 500 µM.
For the compound `C[C@@H]1C[C@H](C)CN(C(=O)c2cc(Br)ccc2NC(=O)CCC(=O)c2cccs2)C1`, in test [1], the IC50 worked out at 0.44 µM. Besides, the dissociation constant (Kd) in test [2] was 0.97 µM. The compound also yielded an EC50 in test [3] of 4.3 µM.
Take `Nc1ccc(Br)cc1C(=O)NCc1ccccc1`: in test [1], the 50% inhibitory concentration (IC50) was more than 500 µM.
Regarding `Nc1ccc(Br)cc1C(=O)Nc1ccccc1Cl`, the 50% inhibitory concentration (IC50) in test [1] is 178 µM.
Still for that read-out and setting: next, `C[C@@H]1C[C@H](C)CN(C(=O)c2cc(Br)ccc2NC(=O)CC(=O)N(C)C)C1`: 11 µM.
For the compound `CC(=O)Nc1ccc(Br)cc1C(=O)N1C[C@H](C)C[C@H](C)C1`, the IC50 in test [1] came to 11 µM. In addition, the Kd in test [2] is 1.7 µM.
With `COC(=O)CCC(=O)Nc1ccc(Br)cc1C(=O)N1C[C@H](C)C[C@H](C)C1`, the IC50 in test [1] is 2.1 µM.
`C[C@@H]1C[C@H](C)CN(C(=O)c2cc(Br)ccc2NC(=O)CCC(=O)O)C1`: the half-inhibitory concentration (IC50) in test [1] was 1 µM. Besides, in test [3], the EC50 stood at 22.8 µM.
For `C[C@@H]1C[C@H](C)CN(C(=O)c2cc(Br)ccc2NC(=O)[C@@H]2C[C@@H](O)CN2C(=O)c2ccco2)C1`, in test [1], the concentration for half-maximal inhibition (IC50) worked out at 1.03 µM. This compound also registered a Kd in test [2] of 0.15 µM. The same compound yielded an EC50 in test [3] of 3.7 µM.
For the compound `C[C@@H]1C[C@H](C)CN(C(=O)c2cc(Br)ccc2NC(=O)[C@@H]2CCCN2C(=O)c2cccnc2)C1`, in test [1], the IC50 came out at 0.35 µM. Moreover, binding in test [2] was characterised by a dissociation constant (Kd) of 1.28 µM. In test [3], it took 12.9 µM to reach a half-maximal effect (EC50).
Turning to `C[C@@H]1C[C@H](C)CN(C(=O)c2cc(Br)ccc2NC(=O)CCC(N)=O)C1`, in test [1], the IC50 came to 4.3 µM. This compound also came in with a Kd in test [2] of 9.4 µM.
Turning to `C[C@@H]1C[C@H](C)CN(C(=O)c2cc(Br)ccc2NC(=O)CCCC(=O)O)C1`, the IC50 in test [1] is 9 µM.
Regarding `C[C@@H]1C[C@H](C)CN(C(=O)c2cc(Br)ccc2NC(=O)CNC(=O)c2cccnc2)C1`, in test [1], the IC50 was 0.43 µM. Also, in test [2], the equilibrium dissociation constant (Kd) came out at 0.57 µM. The compound further came in with an EC50 in test [3] of 5.7 µM.
`CC1CCCN(C(=O)c2cc(Br)ccc2N)C1` (stereo not given): the concentration for half-maximal inhibition (IC50) in test [1] came out at 170 µM. In test [2], this compound returned a Kd of 192 µM.
Take `Cc1cc(CNC(=O)Nc2ccc(Br)cc2C(=O)N2C[C@H](C)C[C@H](C)C2)nn1C`: in test [1], the half-inhibitory concentration (IC50) was determined as 0.17 µM. This compound also yielded a Kd in test [2] of 0.37 µM. Also, a half-maximal effect in test [3] (EC50) was put at 4.6 µM.
Taken in the same sequence, the figures for `C[C@@H]1C[C@H](C)CN(C(=O)c2cc(Br)ccc2NC(=O)CNC(=O)c2ccccc2)C1` were 0.13 µM, 0.54 µM and 5.5 µM.
In the case of `Nc1ccc(Br)cc1C(=O)N1CCc2ccccc2C1`, the IC50 in test [1] was 132 µM. Also, the Kd in test [2] is 210 µM.
Take `C[C@@H]1C[C@H](C)CN(C(=O)c2cc(Br)ccc2NC(=O)CCC(=O)c2cccnc2)C1`: the IC50 in test [1] worked out at 0.59 µM. In test [2], the affinity, expressed as Kd, was 1.04 µM. Further, in test [3], the midpoint of the response, the EC50, lay at 7.9 µM.
With `O=C(O)CCC(=O)Nc1ccc(Br)cc1C(=O)NCC1CCCCC1`, the IC50 in test [1] was more than 500 µM.
With `C[C@@H]1C[C@H](C)CN(C(=O)c2cc(Br)ccc2NC(=O)CCC(=O)N2CCOCC2)C1`, in test [1], the 50% inhibitory concentration (IC50) was found to be 0.25 µM. The same compound came in with an EC50 in test [3] of 7.4 µM.
With `C[C@@H]1C[C@H](C)CN(C(=O)c2cc(Br)ccc2N)C1`, the IC50 in test [1] was 17 µM.
For the compound `C[C@@H]1C[C@H](C)CN(C(=O)c2cc(Br)ccc2NC(=O)CNC(=O)c2ccco2)C1`, the 50% inhibitory concentration (IC50) in test [1] amounted to 0.25 µM. Moreover, in test [2], the Kd came out at 1.02 µM. Further, it took 8.7 µM to reach a half-maximal effect in test [3] (EC50).
`C[C@@H]1CN(C(=O)c2cc(Br)ccc2N)C[C@H](C)O1`: the IC50 in test [1] came to 190 µM. This compound displayed a Kd in test [2] of 36 µM.
For `C[C@@H]1C[C@H](C)CN(C(=O)c2cc(Br)ccc2NC(=O)CCC(=O)c2ccccn2)C1`, the IC50 in test [1] was determined as 0.54 µM. The same compound came in with a Kd in test [2] of 1.85 µM.
`CC(C)NC(=O)c1cc(Br)ccc1NC(=O)CCC(=O)O`: the concentration for half-maximal inhibition (IC50) in test [1] is more than 500 µM.
For `C[C@@H]1C[C@H](C)CN(C(=O)c2cc(Br)ccc2NC(=O)NCc2ccc(N(C)C)cc2)C1`, the IC50 in test [1] was determined as 1 µM. In test [2], this compound gave an equilibrium dissociation constant (Kd) of 0.8 µM. For the same compound, a half-maximal effect in test [3] (EC50) was put at 4.9 µM.
Taken in the same sequence, the figures for `C[C@@H]1C[C@H](C)CN(C(=O)c2cc(Br)ccc2NC(=O)NCC(=O)N(C)C)C1` were 0.6 µM, 0.46 µM and 5.6 µM.
As to `C[C@@H]1C[C@H](C)CN(C(=O)c2cc(Br)ccc2NC(=O)CCC(=O)N(C)C)C1`, the IC50 in test [1] is 0.4 µM. The compound also displayed a Kd in test [2] of 0.3 µM. The compound also returned an EC50 in test [3] of 6.1 µM.
`Cc1cnc(CNC(=O)Nc2ccc(Br)cc2C(=O)N2C[C@H](C)C[C@H](C)C2)cn1`: in test [1], the half-maximal inhibitory concentration (IC50) came out at 0.36 µM. Moreover, the equilibrium dissociation constant (Kd) in test [2] amounted to 0.35 µM. In addition, a half-maximal response in test [3] (EC50) required 6.9 µM.
Regarding `O=C(O)CCC(=O)Nc1ccc(Br)cc1C(=O)N1CCSCC1`, the IC50 in test [1] is 533 µM.
Consider `Nc1ccc(Br)cc1C(=O)N1CCCC1`, for which, in test [1], the half-inhibitory concentration (IC50) was more than 500 µM.

The values are drawn from ChEMBL document CHEMBL1145604, “Fragment-based discovery of hepatitis C virus NS5b RNA polymerase inhibitors” (Bioorg Med Chem Lett, 2008).
